Converted amounts (≈) assume the structure as drawn. The source made the active and inactive calls. No cut-off for these calls is given here.
How the values were obtained:
[1] = tested on: Human immunodeficiency virus; assay: Antiviral activity against HIV infected in human MT4 cells by MTT assay; format: functional, organism-based
[2] = Cytotoxicity against african green monkey Vero cells after 2 days by MTT assay; format: cell-based; conditions: chlorocebus sabaeus
Summary of the method: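 Vero cells plated at 1.0 × 10^5 cells/ml and exposed in triplicate to a range of compound concentrations, with 0.1% DMSO as negative control. After 2 days at 37 °C, 5% CO2, MTT added for 4 h. Formazan dissolved in 0.04 N HCl/isopropanol and read at 570 nm (reference 690 nm). % viability taken against media control; CC50 in µg/ml.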

[3] = tested on: Human alphaherpesvirus 1; assay: Antiviral activity against HSV-1F ATCC 733 infected in african green monkey Vero cells assessed as inhibition of virus yield at 20 ug/ml after 3 days by MTT assay; format: functional; conditions: Human alphaherpesvirus 1, ATCC 733, Vero, 72 h
[4] = tested on: Human herpesvirus 2 strain G; assay: Antiviral activity against HSV-2G ATCC 734 infected in african green monkey Vero cells after 2 to 3 days by plaque reduction assay; format: functional, organism-based; conditions: Human alphaherpesvirus 2, ATCC 734, Vero
Summary of the method: (§1)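 Vero cells infected at MOI 0.5 (HSV-1 or HSV-2), with serial compound dilutions in EMEM, held 1–2 h at room temperature. Cells then washed and overlaid with methylcellulose. Plaques stained with crystal violet after 2–3 days. Acyclovir and 0.1% DMSO served as controls. EC50 (50% plaque reduction) interpolated from dose-response curves.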

[5] = tested on: Human alphaherpesvirus 1; assay: Antiviral activity against HSV-1F ATCC 733 infected in african green monkey Vero cells assessed as inhibition of virus induced cytopathic effect after 3 days by MTT assay; format: functional, organism-based; conditions: Human alphaherpesvirus 1, ATCC 733, Vero, 72 h
Summary of the method: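 Vero cells seeded at 1.0 × 10^5 cells/ml, held 6 h at 37 °C, 5% CO2, then infected with virus at 0.5 MOI for 1 h. Serial compound concentrations added in triplicate, with 0.1% DMSO and acyclovir controls. MTT read after 3 days at 37 °C. % inhibition taken from test, virus-control and cell-control absorbances. EC50 is 50% inhibition of virus-induced CPE; experiment repeated three times.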

[6] = Selectivity index, ratio of CC50 for african green monkey Vero cells to EC50 for HSV-1F ATCC 733; format: toxicity, cell-based; conditions: read-out: Ratio CC50/EC50
Summary of the method: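 SI computed as CC50/EC50. CC50 from the 2-day MTT viability assay on Vero cells; EC50 from the 3-day MTT assay of HSV-1 cytopathic effect (MOI 0.5). Both in µg/ml.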

[7] = Selectivity index, ratio of CC50 for african green monkey Vero cells to EC50 for HSV-1F ATCC 733 by plaque reduction assay; format: toxicity, cell-based; conditions: read-out: Ratio CC50/EC50
Summary of the method: (§2)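 SI derived from the Vero CC50 (MTT) divided by the plaque-reduction EC50 against the named HSV strain (MOI 0.5, methylcellulose overlay, crystal violet count after 2–3 days).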

[8] = tested on: Human alphaherpesvirus 1; assay: Antiviral activity against HSV-1F ATCC 733 infected in african green monkey Vero cells after 2 to 3 days by plaque reduction assay; format: functional, organism-based; conditions: Human alphaherpesvirus 1, ATCC 733, Vero; summary of the method: as §1
[9] = Selectivity index, ratio of CC50 for african green monkey Vero cells to EC50 for HSV-2G ATCC 734 by plaque reduction assay; format: toxicity, cell-based; conditions: read-out: Ratio CC50/EC50; summary of the method: as §2

EC50 [4] [µg/mL] | EC50 [8] [µg/mL] | Structure (SMILES) | Activity [1] | CC50 at 48 h [2] [µg/mL] | inhibition at 20 µg/mL [3] [%] | EC50 [5] [µg/mL] | selectivity ratio [6] | selectivity ratio [7] | selectivity ratio [9]
 |  | O=C(NCCO)c1c(N2CCCC2)cc(-c2ccc(F)cc2)oc1=O | inactive |  |  |  |  |  | 
 |  | O=C(Nc1ccc(Cl)cc1)c1c(N2CCCC2)cc(-c2ccccc2)oc1=O | inactive |  |  |  |  |  | 
 |  | O=C(Nc1ccc(F)cc1)c1c(N2CCCC2)cc(-c2ccccc2)oc1=O | inactive |  |  |  |  |  | 
 |  | O=C(Nc1ccc(Br)cc1)c1c(N2CCCC2)cc(-c2ccccc2)oc1=O | inactive |  |  |  |  |  | 
1.8 (≈ 7.99 µM) |  | Nc1nc2c(ncn2COCCO)c(=O)[nH]1 [ACYCLOVIR] |  | 130 (≈ 577 µM) | 94 |  |  |  | 
 |  | Cc1ccc(NC(=O)c2c(N3CCCC3)cc(-c3ccccc3)oc2=O)cc1 | inactive | 56.5 (≈ 151 µM) | 62 | 20.9 (≈ 55.8 µM) | 2.7 |  | 
14.5 (≈ 42.3 µM) | 4.1 (≈ 12 µM) | O=C(NCCO)c1c(N2CCCCC2)cc(-c2ccccc2)oc1=O | inactive | 52.5 (≈ 153 µM) | 89 | 7.4 (≈ 21.6 µM) | 7.1 | 12.8 | 3.6
 |  | O=C(NCCO)c1c(N2CCCCC2)cc(-c2ccc(F)cc2)oc1=O | inactive |  |  |  |  |  | 
 |  | O=C(Nc1ccccc1)c1c(N2CCCC2)cc(-c2ccccc2)oc1=O | inactive | 37.5 (≈ 104 µM) | 79 | 12.5 (≈ 34.7 µM) | 3 |  | 
 |  | O=C(NCCO)c1c(N2CCCC2)cc(-c2ccccc2)oc1=O | inactive | 30 (≈ 91.4 µM) | 70 | 9.7 (≈ 29.5 µM) | 3.1 |  | 
